Activity calls are given as the source filed them. No cut-off for these calls is given here.
Columns and labels:
Assay type in all cases: functional
[1] = system: Fusarium verticillioides; assay: Antifungal activity against Fusarium verticillioides assessed as growth inhibition at 2 ug/ml after 72 hr by disk diffusion test
Method in brief: (§1)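 Strains from a university mycology culture collection, grown on PDA at 28 °C for 8–15 d until plates were covered. Mycelial disks ([…]) were cut from colony edges and placed on test plates. Ethylene glycol served as negative control. Plates were incubated at 28 °C for up to 72 h in triplicate. Percent inhibition was calculated from reduction in growth diameter.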

[2] = system: Fusarium verticillioides; assay: Antifungal activity against Fusarium verticillioides assessed as growth inhibition at 2 ug/ml after 48 hr by disk diffusion test; method in brief: as §1
[3] = system: Fusarium solani; assay: Antifungal activity against Fusarium solani assessed as growth inhibition at 2 ug/ml after 72 hr by disk diffusion test; conditions: read-out: GI; method in brief: as §1
[4] = system: Fusarium decemcellulare; assay: Antifungal activity against Fusarium decemcellulare assessed as growth inhibition at 2 ug/ml after 72 hr by disk diffusion test; conditions: read-out: GI; method in brief: as §1
[5] = system: Fusarium lateritium; assay: Antifungal activity against Fusarium lateritium assessed as growth inhibition at 2 ug/ml after 72 hr by disk diffusion test; conditions: read-out: GI; method in brief: as §1

Compound `O=C(O)CCc1nc(-c2ccccc2)no1` has an inhibition of growth at 2 µg/mL ([1]; read-out: GI) of 52.8% and an inhibition of growth at 2 µg/mL ([2]; read-out: GI) of 52.8%.
`O=C(O)CCc1nc(-c2ccc(Br)cc2)no1` was tested, and the “growth inhibition (GI)” value [1] was “inactive” and the “growth inhibition (GI)” value [2] was “Active”.
`Cc1cccc(-c2noc(CCC(=O)O)n2)c1` was tested, and the “growth inhibition (GI)” value [1] was “inactive” and the “growth inhibition (GI)” value [2] was “Active”.
`O=C(O)CCc1nc(-c2ccc(Cl)cc2)no1` was tested, and the inhibition of growth at 2 µg/mL [3] was 59.7%, the “growth inhibition (GI)” value [1] was “inactive” and the “growth inhibition (GI)” value [2] was “Active”. It also gave an inhibition of growth at 2 µg/mL [4] of 66%.
For `Cc1ccc(-c2noc(CCC(=O)O)n2)cc1`, the “growth inhibition (GI)” value [1] was “inactive” and the “growth inhibition (GI)” value [2] was “Active”.
For `Cc1ccccc1-c1noc(CCC(=O)O)n1`, the “growth inhibition (GI)” value [1] was “inactive” and the “growth inhibition (GI)” value [2] was “Active”.
For `O=C(O)CCc1nc(-c2ccc(F)cc2)no1`, the “growth inhibition (GI)” value [1] was “inactive”, the “growth inhibition (GI)” value [2] was “Active” and the inhibition of growth at 2 µg/mL [5] was 43%.
With `O=C(O)CCc1nc(-c2ccc([N+](=O)[O-])cc2)no1` the “growth inhibition (GI)” value [1] was “inactive” and the “growth inhibition (GI)” value [2] was “Active”.
With `COc1ccc(-c2noc(CCC(=O)O)n2)cc1` the “growth inhibition (GI)” value [1] was “inactive”, the “growth inhibition (GI)” value [2] was “Active” and the inhibition of growth at 2 µg/mL [5] was 45.8%. For the same compound, the inhibition of growth at 2 µg/mL [4] was 52.8%.

Reference: ChEMBL document CHEMBL3046415, “Improved microwave-mediated synthesis of 3-(3-aryl-1,2,4-oxadiazol-5-yl)propionic acids and their larvicidal and fungal growth inhibitory properties” (2009)
